# What was measured:
# [1] = species on record: Mus musculus; assay: Minimal inhibitory concentration required to cause a microscopic detectable alteration of C3H/3T3 embryo murine fibroblast cell morphology; format: functional
# In short: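 Uninfected C3H/3T3 murine embryo fibroblast cultures were exposed to test compound and checked microscopically for changes in cell morphology. The MIC is the concentration causing a microscopically detectable alteration of morphology.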
# [2] = test system: CCRF-CEM; assay: Inhibitory concentration against proliferation of human T-lymphocytic (CEM) cells; format: functional, cell-based; details: Homo sapiens, CCRF-CEM
# In short: (§1)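 (5–7.5) × 10^4 cells per well were incubated with test compound at 37 °C in a humidified CO2 atmosphere. L1210 murine leukemia cells grew for 48 h, and CEM and Molt4/clone 8 human lymphocytes grew for 72 h. Cells were then counted with a Coulter counter. IC50 is the concentration inhibiting proliferation by 50%.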
# [3] = test system: Human immunodeficiency virus 2; assay: Concentration required to protect human T-lymphocytic cells against the cytopathogenicity of HIV-2; format: functional, organism-based; details: Human immunodeficiency virus 2
# [4] = test system: MOLT-4; assay: Inhibitory concentration of compound against proliferation of human T-lymphocytic cells MOLT-4/C8 was determined; format: functional, cell-based; in short: as §1
# [5] = species on record: Mus musculus; assay: Effective concentration of compound required to protect C3H/3T3 embryo murine fibroblasts against the MSV induced transformation; format: functional, organism-based; details: Mus musculus, C3H/3T3
# In short: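 Monolayer murine embryo fibroblast C3H/3T3 cultures were infected with Moloney murine sarcoma virus at 75 focus-forming units and cultured with test compound. Transformation was examined microscopically on day 6 postinfection. EC50 is the concentration protecting cells against MSV-induced transformation by 50%.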
# [6] = test system: L1210; assay: Inhibitory concentration of compound against proliferation of murine lukemia cells L1210 was determined; format: functional, cell-based; details: Mus musculus; in short: as §1
# [7] = test system: Human immunodeficiency virus 1; assay: Effective concentration of compound required to protect human T-lymphocytic cells against the cytopathogenicity of HIV-1; format: functional, organism-based; details: Human immunodeficiency virus 1
Compound,MIC [1],IC50 [2],EC50 [3],IC50 [4],EC50 [5],IC50 [6],EC50 [7]
O=C(NC1C(=O)NC2Cc3ccc(c(Cl)c3)Oc3cc4cc(c3O)Oc3ccc(cc3Cl)C(O)C3NC(=O)C(NC(=O)C4NC(=O)C(NC2=O)c2cc(O)cc(c2)Oc2cc1ccc2O)c1ccc(O)c(c1)-c1c(O)cc(O)cc1[C@H](C(=O)O)NC3=O)OC12CC3CC(CC(C3)C1)C2 (stereo partly specified),> 20 µM,104 µM,6 µM,25 µM,9.8 µM,22 µM,13 µM
CCCCCCCCCCNCc1c(O)cc2c(c1O)-c1cc(ccc1O)[C@H]1NC(=O)[C@@H]3NC(=O)[C@H](CC(N)=O)NC(=O)[C@H](NC(=O)[C@@H](CC(C)C)NC)[C@H](O)c4ccc(c(Cl)c4)Oc4cc3cc(c4O[C@@H]3O[C@H](CO)[C@@H](O)[C@H](O)[C@H]3O[C@H]3C[C@](C)(N)[C@@H](O)[C@H](C)O3)Oc3ccc(cc3)[C@@H](O[C@H]3C[C@](C)(N)[C@@H](O)[C@H](C)O3)[C@H](NC1=O)C(=O)N[C@@H]2C(=O)O,–,24 µM,> 20 µM,27 µM,–,19 µM,> 20 µM
CNC(=O)[C@H]1NC(=O)[C@H]2NC(=O)[C@H](NC(=O)[C@@H]3NC(=O)[C@H](CC(N)=O)NC(=O)[C@H](NC(=O)[C@@H](CC(C)C)NC)[C@H](O)c4ccc(c(Cl)c4)Oc4cc3cc(c4O[C@@H]3O[C@H](CO)[C@@H](O)[C@H](O)[C@H]3O[C@H]3C[C@](C)(N)[C@@H](O)[C@H](C)O3)Oc3ccc(cc3)[C@H]2O[C@H]2C[C@](C)(N)[C@@H](O)[C@H](C)O2)c2ccc(O)c(c2)-c2c(O)cc(O)cc21,–,> 500 µM,> 250 µM,> 500 µM,–,> 500 µM,> 250 µM
CN[C@@H](CC(C)C)C(=O)NC1C(=O)N[C@@H](CC(N)=O)C(=O)NC2C(=O)NC3C(=O)NC(C(=O)N[C@@H](C(=O)O)c4cc(O)cc(O)c4-c4cc3ccc4O)C(O)c3ccc(c(Cl)c3)Oc3cc2cc(c3O)Oc2ccc(cc2Cl)C1O (stereo partly specified),> 100 µM,> 500 µM,> 250 µM,> 500 µM,> 100 µM,> 500 µM,65 µM
O=CC(=O)c1[nH]c2ccccc2c1NC1C(=O)NC2Cc3ccc(c(Cl)c3)Oc3cc4cc(c3O)Oc3ccc(cc3Cl)C(O)C3NC(=O)C(NC(=O)C4NC(=O)C(NC2=O)c2cc(O)cc(c2)Oc2cc1ccc2O)c1ccc(O)c(c1)-c1c(O)cc(O)cc1[C@H](C(=O)O)NC3=O (stereo partly specified),> 100 µM,108 µM,15 µM,108 µM,4.4 µM,192 µM,10 µM
COC(=O)[C@@H]1NC(=O)C2NC(=O)C(NC(=O)C(N)c3cc(Oc4ccc(CC(NC(=O)OCc5ccccc5)C(=O)O)cc4Cl)c(O)c(c3)Oc3ccc(cc3Cl)C2O)c2ccc(O)c(c2)-c2c(O)cc(O)cc21 (stereo partly specified),–,> 500 µM,85 µM,> 500 µM,–,> 500 µM,25 µM
COC(=O)[C@@H]1NC(=O)C2NC(=O)C(NC(=O)C(NC(=O)OC(C)(C)C)c3cc(Oc4ccc(CC(NC(=O)OCc5ccccc5)C(=O)O)cc4Cl)c(O)c(c3)Oc3ccc(cc3Cl)C2O)c2ccc(O)c(c2)-c2c1cc(O)c(CNC1C3CC4CC(C3)CC1C4)c2O (stereo partly specified),> 100 µM,240 µM,11 µM,122 µM,26 µM,95 µM,17 µM
CN(Cc1ccc(Cl)cc1)Cc1c(O)cc2c(c1O)-c1cc(ccc1O)C1NC(=O)C3NC(=O)C4NC(=O)C(Cc5ccc(c(Cl)c5)Oc5cc3cc(c5O)Oc3ccc(cc3Cl)C(O)C(NC1=O)C(=O)N[C@H]2C(=O)O)NC(=O)C(N)c1ccc(O)c(c1)Oc1cc(O)cc4c1 (stereo partly specified),> 100 µM,> 100 µM,20 µM,> 100 µM,11 µM,> 100 µM,17 µM
CNC1C(=O)NC2Cc3ccc(cc3)Oc3cc4cc(c3O[C@@H]3O[C@@H](C(=O)O)[C@@H](O)[C@H](O)[C@@H]3N)Oc3ccc(cc3Cl)C(O)C3NC(=O)C(NC(=O)C4NC(=O)C(NC2=O)c2cc(cc(O)c2Cl)Oc2cc1ccc2O)c1ccc(O)c(c1)-c1c(O[C@H]2O[C@H](CO)[C@@H](O)[C@@H](O)[C@@H]2O)cc(O)cc1[C@H](C(=O)O)NC3=O (stereo partly specified),> 100 µM,> 500 µM,> 250 µM,> 500 µM,> 100 µM,> 500 µM,> 250 µM
CNC(=O)[C@@H]1NC(=O)C2NC(=O)C(NC(=O)C3NC(=O)C(CC(N)=O)NC(=O)C(NC(=O)C(CC(C)C)NC)C(O)c4ccc(c(Cl)c4)Oc4cc3cc(c4O)Oc3ccc(cc3)C2O)c2ccc(O)c(c2)-c2c1cc(O)c(CN1CCN(Cc3ccc(-c4ccccc4)cc3)CC1)c2O (stereo partly specified),> 100 µM,> 100 µM,5.5 µM,> 100 µM,12 µM,> 100 µM,4 µM
CCCCc1ccc(CN2CCN(Cc3c(O)cc4c(c3O)-c3cc(ccc3O)C3NC(=O)C5NC(=O)C6NC(=O)C(Cc7ccc(cc7)Oc7cc5cc(c7OC5OC(C(=O)O)C(O)C(O)C5N)Oc5ccc(cc5Cl)C(O)C(NC3=O)C(=O)N[C@H]4C(=O)O)NC(=O)C(NC)c3ccc(O)c(c3)Oc3cc(O)c(Cl)c6c3)CC2)cc1 (stereo partly specified),100 µM,106 µM,> 50 µM,> 50 µM,6.9 µM,20 µM,20 µM
CNC(=O)[C@@H]1NC(=O)C2NC(=O)C(NC(=O)C3NC(=O)C(CC(N)=O)NC(=O)C(N)C(O)c4ccc(c(Cl)c4)Oc4cc3cc(c4O)Oc3ccc(cc3)C2O)c2ccc(O)c(c2)-c2c1cc(O)c(CNC1C3CC4CC(C3)CC1C4)c2O (stereo partly specified),> 100 µM,> 250 µM,20 µM,> 250 µM,14 µM,> 250 µM,13 µM
CCCCCCCCCCNCc1c(O)cc2c(c1O)-c1cc(ccc1O)C1NC(=O)C3NC(=O)C4NC(=O)C(Cc5ccc(c(Cl)c5)Oc5cc3cc(c5O)Oc3ccc(cc3Cl)C(O)C(NC1=O)C(=O)N[C@H]2C(=O)NCCCN(C)C)NC(=O)C(N)c1ccc(O)c(c1)Oc1cc(O)cc4c1 (stereo partly specified),–,> 100 µM,6.1 µM,> 100 µM,–,48 µM,1.4 µM
CCCCc1ccc(CNCc2c(O)cc3c(c2O)-c2cc(ccc2O)C2NC(=O)C4NC(=O)C5NC(=O)C(Cc6ccc(c(Cl)c6)Oc6cc4cc(c6O)Oc4ccc(cc4Cl)C(O)C(NC2=O)C(=O)N[C@H]3C(=O)O)NC(=O)C(NC(=O)OC(C)(C)C)c2ccc(O)c(c2)Oc2cc(O)cc5c2)cc1 (stereo partly specified),> 100 µM,60 µM,8.3 µM,–,7.6 µM,–,20 µM
CCCCCCCCCCNC(=O)[C@H]1NC(=O)[C@H]2NC(=O)[C@H](NC(=O)[C@@H]3NC(=O)[C@H](CC(N)=O)NC(=O)[C@H](NC(=O)[C@@H](CC(C)C)NC)[C@H](O)c4ccc(c(Cl)c4)Oc4cc3cc(c4O[C@@H]3O[C@H](CO)[C@@H](O)[C@H](O)[C@H]3O[C@H]3C[C@](C)(N)[C@@H](O)[C@H](C)O3)Oc3ccc(cc3)[C@H]2O[C@H]2C[C@](C)(N)[C@@H](O)[C@H](C)O2)c2ccc(O)c(c2)-c2c(O)cc(O)cc21,–,9.4 µM,> 10 µM,21 µM,–,29 µM,> 10 µM
CCCCOc1ccc(CNC2C(Oc3c4cc5cc3Oc3ccc(cc3Cl)C(O)C3NC(=O)C(NC(=O)C5NC(=O)C5NC(=O)C(Cc6ccc(cc6)O4)NC(=O)C(N(C)Cc4ccc(OCCCC)cc4)c4ccc(O)c(c4)Oc4cc(O)c(Cl)c5c4)c4ccc(O)c(c4)-c4c(O)cc(O)cc4[C@H](C(=O)NCCCN(C)C)NC3=O)OC(C(=O)NCCCN(C)C)C(O)C2O)cc1 (stereo partly specified),20 µM,80 µM,> 10 µM,18 µM,> 4 µM,20 µM,5 µM
CCCCc1ccc(CNC2C(Oc3c4cc5cc3Oc3ccc(cc3Cl)C(O)C3NC(=O)C(NC(=O)C5NC(=O)C5NC(=O)C(Cc6ccc(cc6)O4)NC(=O)C(NC)c4ccc(O)c(c4)Oc4cc(O)c(Cl)c5c4)c4ccc(O)c(c4)-c4c(cc(O)c(CN5CCN(Cc6ccc(-c7ccccc7)cc6)CC5)c4O)[C@H](C(=O)NCCCN(C)C)NC3=O)OC(C(=O)NCCCN(C)C)C(O)C2O)cc1 (stereo partly specified),20 µM,212 µM,20 µM,35 µM,> 4 µM,25 µM,3.5 µM
CNC(=O)[C@@H]1NC(=O)C2NC(=O)C(NC(=O)C3NC(=O)C4NC(=O)C(Cc5ccc(c(Cl)c5)Oc5cc3cc(c5O)Oc3ccc(cc3Cl)C2O)NC(=O)C(N)c2ccc(O)c(c2)Oc2cc(O)cc4c2)c2ccc(O)c(c2)-c2c(O)cc(O)cc21 (stereo partly specified),> 100 µM,> 500 µM,17 µM,> 500 µM,> 20 µM,> 500 µM,15 µM
NC1C(=O)NC2Cc3ccc(c(Cl)c3)Oc3cc4cc(c3O)Oc3ccc(cc3Cl)C(O)C3NC(=O)C(NC(=O)C4NC(=O)C(NC2=O)c2cc(O)cc(c2)Oc2cc1ccc2O)c1ccc(O)c(c1)-c1c(O)cc(O)cc1[C@H](C(=O)NC1C2CC4CC(C2)CC1C4)NC3=O (stereo partly specified),> 100 µM,123 µM,6 µM,26 µM,2.1 µM,30 µM,7 µM
